Assay results as given in article PMC10655119 (Journal of the American Chemical Society, 2023).

How the values were obtained:
Format in all cases: cell-based
HeLa cells [1] = assay: Protein-CPP; settings: 1 h; for Delivery of I into the cytosol with CPP-additive at 2.5 μM: I 5 μM + CPP-additive 2.5 μM, serum-free
HeLa cells [2] = assay: Time-lapse fluorescence microscopy of Cy5-labeled CPP-additives; settings: for Time until nucleolar mCherry signals are observed: serum-free, images at 60 s intervals
Procedure, shortened: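 HeLa cells given Cy5-labeled R10 peptide additives (1 μM), with or without the hydrophobic motif, in serum-free FluoroBrite DMEM. Confocal imaging at 5 and 10 min, with line-scan profiles of Cy5 distribution. For cotreatment, NLS-mCherry-R10 cargo (5 μM) and additive were added after 60 s of baseline imaging. Frames taken every 60 s for 15 min to track nucleolar mCherry.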

HeLa cells [3] = assay: Mitochondrial dehydrogenase; settings: 1 h, serum-free FluoroBrite DMEM
Procedure, shortened: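 HeLa cells exposed 1 h to CPP-additive (2.5, 5 or 10 μM) in serum-free FluoroBrite DMEM, then viability read by WST-1 reduction to formazan by mitochondrial dehydrogenase. For prolonged exposure, cells coincubated 1 h with NLS-mCherry-R10 cargo plus additive, supernatant replaced with fresh culture medium, and WST-1 read after 24 h.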

HeLa cells [4] = assay: Lactate dehydrogenase; settings: 1 h
Procedure, shortened: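 HeLa cells exposed to CPP-additives at 2.5, 5 or 10 μM for 1 h in serum-free FluoroBrite DMEM. Membrane integrity judged by lactate dehydrogenase released into the medium. Mean ± SE of three biological replicates.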

[5] = HeLa, 2.5, 5 or 10 μM CPP-additive, three biological replicates
[6] = HeLa, 2.5, 5 or 10 μM CPP-additive

In the case of `O=C(O)CCCc1ccc2ccc3cccc4ccc1c2c34` [PyB, pyrenebutyrate, reference compound], the “Uptake of I at lowered I concentration with PyB” value (HeLa cells [1]; PyB 50 μM 5 min, then I 5 μM) is reported as “loss of enhanced uptake of I” and the “Uptake of I after pretreatment with PyB at 10 μM and lower” value (HeLa cells [1]; PyB 10 and 5 μM 5 min, then I) is reported as “only endosomal uptake”.
In the case of TNB-Cy5-R10 [compound 22], the “Line-scan profile of Cy5 fluorescence after 10 min” value (HeLa cells [2]; 1 μM peptide alone) is reported as “mainly observed within the interior of cells”, the “Localisation of Cy5-labeled CPP-additive over time” value (HeLa cells [2]; 1 μM peptide alone, serum-free FluoroBrite DMEM, 37 °C, time-lapse) is reported as “quickly enters the cytosol” and the “Time until nucleolar mCherry signals are observed” value (HeLa cells [2]; I 5 μM + Cy5-additive 1 μM) is reported as 15 min.
TNB-Cy5-R10-ILFF [compound 23] was tested, and the “Line-scan profile of Cy5 fluorescence after 10 min” value (HeLa cells [2]; 1 μM peptide alone) was “remained concentrated around the cell periphery”, the “Time until cell-surface-associated additive is internalized into endosomes” value (HeLa cells [2]; 23 1 μM 5 min at 37 °C, washed, time-lapse 30 min) was 30 min and the “Cell membrane accumulation of additive in the presence of I” value (HeLa cells [2]; I 5 μM + Cy5-additive 1 μM) was “persisted even after 10 min”. For the same compound, the “Time until nucleolar mCherry signals are observed” value (HeLa cells [2]; I 5 μM + Cy5-additive 1 μM) was 3 min.
In the case of TNB-R10-FWF [compound 3], the “Cytotoxicity (WST1 assay)” value (HeLa cells [3]; HeLa, 5 μM CPP-additive) is reported as “no cytotoxicity” and the “LDH release (membrane integrity)” value (HeLa cells [4]; HeLa, 5 μM CPP-additive) is reported as “significantly released”.
For TNB-R10-ILIL [compound 4], the “Cytotoxicity (WST1 assay)” value (HeLa cells [3]; [5]) was “no cytotoxic effect” and the “LDH release (membrane integrity)” value (HeLa cells [4]; [6]) was “no LDH release”.
In the case of TNB-R10-ILLL [compound 5], the “Cytotoxicity (WST1 assay)” value (HeLa cells [3]; [5]) is reported as “no cytotoxic effect” and the “LDH release (membrane integrity)” value (HeLa cells [4]; [6]) is reported as “no LDH release”.
TNB-R10-Nal2 [compound 7] was tested, and the “Delivery of I into the cytosol with CPP-additive at 2.5 μM” value (HeLa cells [1]) was “successful delivery”.
TNB-R10-Nal [compound 6] was tested, and the “Delivery of I into the cytosol with CPP-additive at 2.5 μM” value (HeLa cells [1]) was “successful delivery”.
With alk-Cy5-R10-ILFF [alkylated analogue] the “Membrane interaction and facilitation of protein-CPP uptake” value (HeLa cells [2]; alk-Cy5-R10-ILFF 1 μM alone or with I 5 μM, 10 min) was “incapable of both interacting with the cell membrane and facilitating the uptake of protein-CPPs”.
